In ChEMBL document CHEMBL1144868, “Modulation of P-glycoprotein-mediated multidrug resistance by flavonoid derivatives and analogues” (2003):

How the values were obtained:
Format in all cases: functional, Homo sapiens
K562 [1] = test: Rhodamine-123 accumulation in K562 cells with or without expression of PGP protein at a concentration of 0.1 uM
How it was run: (§1)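 K562R (adriamycin-resistant, Pgp-expressing) cells, kept under continuous 10^-6 M adriamycin, were washed twice and suspended at 10⁶ cells/mL in RPMI. Modulator was added for 15 min at 37 °C, then rhodamine-123 at 0.05 µg/mL final for 1 h at 37 °C. Fluorescence at […] was read by flow cytometry in arbitrary units, as the mean of at least 3 independent experiments.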

K562 [2] = test: Rhodamine-123 accumulation in K562 cells with or without expression of PGP protein at a concentration of 1 nM; how it was run: as §1
K562 [3] = test: Rhodamine-123 accumulation in K562 cells with or without expression of PGP protein at a concentration of 1 uM; how it was run: as §1
K562 [4] = test: Rhodamine-123 accumulation in K562 cells with or without expression of PGP protein at a concentration of 0.01 uM; how it was run: as §1

Row | Compound | Rhodamine-123 accumulation (K562 [1]) [arbitrary units] | Rhodamine-123 accumulation (K562 [2]) [arbitrary units] | Rhodamine-123 accumulation (K562 [3]) [arbitrary units] | Rhodamine-123 accumulation (K562 [4]) [arbitrary units]
1 | O=C(c1cc(=O)c2c(O)cccc2o1)N1CCN(Cc2ccccc2)CC1 | 95 | 45 | 136 | 72
2 | COc1cc(OC)c2c(c1)O/C(=C\c1ccccc1)C2=O | 203 | 40 | 249 | 178
3 | O=C(c1ccccc1)N1CCN(C(=O)c2cc(=O)c3c(O)cccc3o2)CC1 | 47 | 38 | 42 | 45
4 | O=C(c1cc(=O)c2c(O)cccc2o1)N1CCN(c2ccccc2)CC1 | 57 | 39 | 82 | 40
5 | COc1cc(OC)c2c(O)c(-c3ccccc3)cnc2c1 | 55 | 36 | 82 | 43
6 | O=C(NCc1ccc(Cl)cc1)c1cc(=O)c2c(O)cccc2o1 | 45 | 50 | 46 | 42
7 | CN1CCN(C(=O)c2cc(=O)c3c(O)cccc3o2)CC1 | 138 | 76 | 207 | 134
8 | O=C(c1cc(=O)c2c(O)cccc2o1)N1CCCCC1 | 44 | 43 | 45 | 46
9 | CC(=O)N1CCN(C(=O)c2cc(=O)c3c(O)cccc3o2)CC1 | 37 | 41 | 38 | 43
10 | O=C(c1cc(=O)c2c(O)cccc2o1)N1CCOCC1 | 44 | 39 | 42 | 41
11 | CCN1CCN(C(=O)c2cc(=O)c3c(O)cccc3o2)CC1 | 47 | 40 | 85 | 44
12 | COc1cc(OC)c2c(=O)c(-c3ccccc3)coc2c1 [5,7-DIMETHOXYISOFLAVONE] | 46 | 40 | 49 | 54
13 | C/C=C/C[C@@H](C)[C@@H](O)[C@H]1C(=O)N[C@@H](CC)C(=O)N(C)CC(=O)N(C)[C@@H](CC(C)C)C(=O)N[C@@H](C(C)C)C(=O)N(C)[C@@H](CC(C)C)C(=O)N[C@@H](C)C(=O)N[C@H](C)C(=O)N(C)[C@@H](CC(C)C)C(=O)N(C)[C@@H](CC(C)C)C(=O)N(C)[C@@H](C(C)C)C(=O)N1C [CYCLOSPORINE] | 87 | 72 | 102 | 80
